According to ChEMBL document CHEMBL1144398, “Structure-based design, parallel synthesis, structure-activity relationship, and molecular modeling studies of thiocarbamates, new potent non-nucleoside HIV-1 reverse transcriptase inhibitor isosteres of phenethylthiazolylthiourea derivatives” (J Med Chem, 2005):

Assays:
[1] = system: C8166; experiment: Effective concentration required to reduce the amount of p24 antigen levels in wild type human immunodeficiency virus type 1 infected C8166 cultures; assay type: functional
Method in brief: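 C8166 cultures infected with wild-type HIV-1. p24 antigen in the cultures was measured after compound treatment, and EC90 is the concentration that reduces p24 by 90%. Trovirdine served as the reference.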

[2] = system: MT4; experiment: Cytotoxic concentration required to reduce the viability of mock infected MT-4 cells determined by MTT method; assay type: functional; details: Homo sapiens
Method in brief: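 Viability of mock-infected MT-4 cells, assayed in parallel with the antiviral test, read by MTT. CC50 is the concentration that lowers viability by 50%. Values are means of three separate experiments, with variation among triplicates under 10%. The highest concentration tested was 100 µM.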

[3] = system: MT4; experiment: Ratio of CC50 to that of EC50 determined in MT-4 cells; assay type: functional
Method in brief: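 Selectivity index, calculated as CC50/EC50. CC50 came from MTT viability of mock-infected MT-4 cells and EC50 from MTT-read protection of HIV-1-infected MT-4 cells from cytopathogenicity, with both run in parallel. Values are means of three experiments.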

[4] = system: MT4; experiment: Effective concentration require to protect MT-4 cells from human immunodeficiency virus type 1 induced cytopathogenicity was determined by MTT method; assay type: functional, cell-based
Method in brief: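 MT-4 cells infected with HIV-1, with test compounds added. Protection from virus-induced cytopathogenicity was read by MTT. EC50 is the concentration giving 50% protection. Values are means of three separate experiments, with variation among triplicates under 10%. Trovirdine served as the reference.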

[5] = system: MT4; experiment: Effective concentration require to protect MT-4 cells from HIV-1 Y181C mutant induced cytopathogenicity was determined by MTT method; assay type: functional, cell-based, Homo sapiens
Method in brief: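 HIV-1 strains carrying the Y181C RT mutation in MT-4 cells. EC50 is the concentration giving 50% protection from virus-induced cytopathogenicity, read out by MTT. Trovirdine was run as the reference. Values are means of three separate experiments.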

[6] = target: T1, Human immunodeficiency virus type 1 reverse transcriptase (Human immunodeficiency virus 1, UniProt Q72547); experiment: Inhibitory concentration against HIV-1 virion reverse transcriptase
[7] = target: Human immunodeficiency virus type 1 reverse transcriptase (Human immunodeficiency virus 1, UniProt Q72547, Y181C); experiment: Inhibitory concentration against HIV-1 mutant reverse transcriptase (Y181C)
[8] = target: T1, Human immunodeficiency virus type 1 reverse transcriptase; experiment: Inhibitory concentration against HIV-1 mutant reverse transcriptase (K103R)
[9] = target: Human immunodeficiency virus type 1 reverse transcriptase (Human immunodeficiency virus 1, UniProt Q72547, K103N/Y181C); experiment: Inhibitory concentration against HIV-1 mutant reverse transcriptase (K103N+Y181C)
[10] = target: T1, Human immunodeficiency virus type 1 reverse transcriptase; experiment: Inhibitory concentration against HIV-1 wild type reverse transcriptase (IIIB)

| SMILES | EC90 [1] [nM] | CC50 [2] [nM] | SI [3] | EC50 [4] [nM] | EC50 [5] [nM] | IC50 [6] [nM] | IC50 [7] [nM] | IC50 [8] [nM] | IC50 [9] [nM] | IC50 [10] [nM] |
| --- | --- | --- | --- | --- | --- | --- | --- | --- | --- | --- |
| O=C1c2ccccc2C(=O)N1CCOC(=S)Nc1ccc(Cl)cc1 | 40 | > 100000 | >2500 | 40 | 2300 | – | – | – | – | – |
| O=C1c2ccccc2C(=O)N1CCOC(=S)Nc1ccc(Br)cc1 | 15 | > 100000 | >3333 | 30 | 2400 | – | – | – | – | – |
| CC(CO/C(S)=N\c1ccc(Cl)cc1)NC(=O)c1ccccc1C(=O)O (centres undefined) | – | > 100000 | >20 | 5000 | – | – | – | – | – | – |
| O=C1c2ccccc2C(=O)N1CCOC(=S)Nc1ccccc1 | – | > 100000 | >83.3 | 1200 | – | 600 | – | – | – | – |
| Cc1cccc2c1C(=O)N(CCO/C(S)=N/c1ccc(Cl)cc1)C2=O | – | > 100000 | >2000 | 50 | – | – | – | – | – | – |
| CC(CN1C(=O)c2ccccc2C1=O)O/C(S)=N/c1ccc([N+](=O)[O-])cc1 (centres undefined) | – | > 100000 | >11.6 | 8600 | – | – | – | – | – | – |
| O=C1c2ccccc2C(=O)N1CCOC(=S)Nc1ccc(I)cc1 | 40 | > 100000 | >5000 | 20 | – | – | > 20000 | 2300 | > 20000 | 90 |
| N#Cc1ccc(/N=C(/S)OCCNC(=O)c2ccccc2C(=O)O)cc1 | – | > 100000 | >1000 | 100 | – | – | – | – | – | – |
| CSc1cccc(NC(=S)OCCNC(=O)c2ccccc2C(=O)O)c1 | – | > 100000 | >9.1 | 11000 | – | – | – | – | – | – |
| O=C(O)c1ccccc1C(=O)NCCO/C(S)=N\c1ccc(OCc2ccccc2)cc1 | – | > 100000 | >200 | 500 | – | – | – | – | – | – |
| Cc1ccc2c(c1)C(=O)N(CCO/C(S)=N/c1ccc([N+](=O)[O-])cc1)C2=O | – | 80000 | >8000 | 10 | – | – | – | – | – | – |
| O=C1c2ccccc2C(=O)N1CCCOC(=S)Nc1ccc([N+](=O)[O-])cc1 | – | ≥ 100000 | >=5.3 | 19000 | – | – | – | – | – | – |
| CC(CN1C(=O)c2ccccc2C1=O)O/C(S)=N/c1ccc(C#N)cc1 (centres undefined) | – | > 100000 | >2.7 | 36000 | – | – | – | – | – | – |
| CCOc1ccc(NC(=S)OCCNC(=O)c2ccccc2C(=O)O)cc1 | – | > 100000 | 50 | 2000 | – | – | – | – | – | – |
| Cc1ccc(NC(=S)OCCNC(=O)c2ccccc2C(=O)O)cc1 | – | > 100000 | >250 | 400 | – | – | – | – | – | – |
| CCc1ccc(NC(=S)OCCNC(=O)c2ccccc2C(=O)O)cc1 | – | > 100000 | >333 | 300 | – | – | – | – | – | – |
| O=C1CCC(=O)N1CCOC(=S)Nc1ccc(Cl)cc1 | – | > 100000 | >42 | 2400 | – | – | – | – | – | – |
| O=C(O)c1ccccc1C(=O)NCCO/C(S)=N\c1ccc(Cl)cc1 | – | > 100000 | >1000 | 100 | – | – | – | – | – | – |
| O=C(O)c1ccccc1C(=O)NCCO/C(S)=N\c1ccc(I)cc1 | – | > 100000 | >769 | 130 | – | – | 4800 | > 20000 | > 20000 | 1700 |
| CC(C)c1ccc(NC(=S)OCCNC(=O)c2ccccc2C(=O)O)cc1 | – | > 100000 | >27 | 3700 | – | – | – | – | – | – |
| O=C1c2ccccc2C(=O)N1CCOC(=S)Nc1ccc(F)cc1 | 100 | > 100000 | >1000 | 100 | 38000 | – | – | – | – | – |

| SMILES | EC90 [1] [nM] | CC50 [2] [nM] | SI [3] | EC50 [4] [nM] | EC50 [5] [nM] | IC50 [6] [nM] | IC50 [7] [nM] | IC50 [8] [nM] | IC50 [9] [nM] | IC50 [10] [nM] |
| --- | --- | --- | --- | --- | --- | --- | --- | --- | --- | --- |
| CC(CN1C(=O)c2ccccc2C1=O)O/C(S)=N/c1ccc(Cl)cc1 (centres undefined) | – | > 100000 | >58.8 | 1700 | – | – | – | – | – | – |
| CC(CO/C(S)=N\c1ccc([N+](=O)[O-])cc1)NC(=O)c1ccccc1C(=O)O (centres undefined) | – | > 100000 | >7.7 | 13000 | – | – | – | – | – | – |
| O=C(O)c1ccccc1C(=O)NCCO/C(S)=N\c1ccc(Br)cc1 | – | > 100000 | >1000 | 100 | – | – | – | – | – | – |
| Cc1ccc(/N=C(\S)OC(C)CN2C(=O)c3ccccc3C2=O)cc1 (centres undefined) | – | > 100000 | >2.1 | 48000 | – | – | – | – | – | – |
| O=C(O)c1ccccc1C(=O)NCCO/C(S)=N\c1ccc(F)cc1 | – | > 100000 | >400 | 250 | – | – | – | – | – | – |
| O=C(O)c1ccccc1C(=O)NCCO/C(S)=N\c1ccc([N+](=O)[O-])cc1 | – | > 100000 | >333 | 300 | – | – | – | – | – | – |
| CC(COC(=S)Nc1ccc(Cl)cc1)N1C(=O)c2ccccc2C1=O (centres undefined) | – | 44000 | 880 | 50 | – | – | – | – | – | – |
| Cc1ccc(/N=C(/S)OC(C)CNC(=O)c2ccccc2C(=O)O)cc1 (centres undefined) | – | > 100000 | >2.4 | 41000 | – | – | – | – | – | – |
| O=C(Nc1ccc([N+](=O)[O-])cc1)OCCN1C(=O)c2ccccc2C1=O | – | > 100000 | >200 | 500 | – | – | – | – | – | – |
| CC(CN1C(=O)c2ccccc2C1=O)O/C(S)=N/c1ccc(Br)cc1 (centres undefined) | – | > 100000 | >43.5 | 2300 | – | – | – | – | – | – |
| N#Cc1ccc(NC(=S)OCCN2C(=O)c3ccccc3C2=O)cc1 | 100 | > 100000 | >1429 | 70 | 5900 | – | – | – | – | – |
| O=C1C2CC=CCC2C(=O)N1CCOC(=S)Nc1ccc(Br)cc1 (centres undefined) | – | > 100000 | >43 | 2300 | – | – | – | – | – | – |
| O=C1C2C3C=CC(C3)C2C(=O)N1CCOC(=S)Nc1ccc(Cl)cc1 (centres undefined) | – | > 100000 | >1.5 | 68000 | – | – | – | – | – | – |
| CC(CO/C(S)=N/c1ccc([N+](=O)[O-])cc1)N1C(=O)c2ccccc2C1=O (centres undefined) | – | > 100000 | >167 | 600 | – | – | – | – | – | – |
| O=C1C2CC=CCC2C(=O)N1CCOC(=S)Nc1ccc(Cl)cc1 (centres undefined) | – | > 100000 | >10.6 | 9400 | – | – | – | – | – | – |
| Cc1ccc2c(c1)C(=O)N(CCOC(=S)Nc1ccc(Cl)cc1)C2=O | – | > 100000 | >4000 | 25 | – | – | – | – | – | – |
| Cc1cccc2c1C(=O)N(CCO/C(S)=N/c1ccc([N+](=O)[O-])cc1)C2=O | – | 71000 | 1014 | 70 | – | – | – | – | – | – |
| O=C1c2ccccc2C(=O)N1CCOC(=S)Nc1ccc([N+](=O)[O-])cc1 | 30 | 65000 | 1625 | 40 | 6000 | – | – | – | – | – |
| COc1ccc(NC(=S)OCCNC(=O)c2ccccc2C(=O)O)cc1 | – | > 100000 | >500 | 200 | – | – | – | – | – | – |
| Cl.S=C(NCCc1ccccn1)Nc1ccc(Br)cn1 [TROVIRDINE HYDROCHLORIDE] | 15 | 60000 | 3000 | 20 | 1200 | – | 15000 | > 20000 | > 20000 | 1030 |
